What was measured:
[1] = target: T1, Matrix metalloproteinase-9 (Homo sapiens, UniProt P14780); experiment: Inhibition of recombinant MMP9 catalytic site using Mca-Pro-Leu-Gly-Leu-Dpa-Ala-Arg as substrate at 100 uM incubated for 30 mins prior to substrate addition measured after 3 hrs by fluorimetric assay
How it was run: (§1)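 Percent inhibition against control at a single concentration is measured on recombinant catalytic-domain MMP-8 or MMP-9 (500 pM enzyme solution). Tris-HCl 0.1 M pH 7.5 buffer with NaCl, CaCl2, Brij35, 1 mM APMA. Compound and enzyme 30 min at 25 °C, then substrate (25 μM solution) 3 h at 37 °C. Acetic acid stop, fluorescence 340/405 nm.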

[2] = target: T2, 72 kDa type IV collagenase (Homo sapiens, UniProt P08253); experiment: Inhibition of MMP2 using Mca-Pro-Leu-Gly-Leu-Dpa-Ala-Arg as substrate at 100 uM incubated for 30 mins prior to substrate addition measured after 3 hrs by fluorimetric assay
How it was run: (§2)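 Buffer: Tris-HCl 0.1 M pH 7.5, 0.1 M NaCl, 10 mM CaCl2, 0.05% Brij35, 1 mM APMA. Compound and enzyme 30 min at 25 °C, then substrate (25 μM solution) 3 h at 37 °C. Acetic acid quench, fluorescence ex 340/em 405 nm.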
Target sequence in this assay (P08253 110-660 limits assumed): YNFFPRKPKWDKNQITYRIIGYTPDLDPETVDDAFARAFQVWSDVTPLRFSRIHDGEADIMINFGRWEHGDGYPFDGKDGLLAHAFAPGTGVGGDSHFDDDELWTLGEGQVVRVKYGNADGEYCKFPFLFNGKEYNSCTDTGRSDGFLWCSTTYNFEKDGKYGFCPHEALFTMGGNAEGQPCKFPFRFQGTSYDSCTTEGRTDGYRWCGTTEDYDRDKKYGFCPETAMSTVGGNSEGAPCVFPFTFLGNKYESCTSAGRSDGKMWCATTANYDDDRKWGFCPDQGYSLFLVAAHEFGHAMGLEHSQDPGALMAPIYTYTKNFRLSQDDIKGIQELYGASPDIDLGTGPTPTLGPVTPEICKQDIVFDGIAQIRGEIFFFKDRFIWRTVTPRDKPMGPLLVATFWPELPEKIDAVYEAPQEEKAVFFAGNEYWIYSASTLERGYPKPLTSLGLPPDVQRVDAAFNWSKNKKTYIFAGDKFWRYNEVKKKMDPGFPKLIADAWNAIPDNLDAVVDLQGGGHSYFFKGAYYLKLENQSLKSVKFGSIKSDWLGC

Neutrophil collagenase [3] = target: T3, Neutrophil collagenase (Homo sapiens, UniProt P22894); experiment: Inhibition of recombinant MMP8 catalytic site using Mca-Pro-Leu-Gly-Leu-Dpa-Ala-Arg as substrate at 100 uM incubated for 30 mins prior to substrate addition measured after 3 hrs by fluorimetric assay; how it was run: as §1
Target sequence in this assay (P22894 101-467 limits assumed): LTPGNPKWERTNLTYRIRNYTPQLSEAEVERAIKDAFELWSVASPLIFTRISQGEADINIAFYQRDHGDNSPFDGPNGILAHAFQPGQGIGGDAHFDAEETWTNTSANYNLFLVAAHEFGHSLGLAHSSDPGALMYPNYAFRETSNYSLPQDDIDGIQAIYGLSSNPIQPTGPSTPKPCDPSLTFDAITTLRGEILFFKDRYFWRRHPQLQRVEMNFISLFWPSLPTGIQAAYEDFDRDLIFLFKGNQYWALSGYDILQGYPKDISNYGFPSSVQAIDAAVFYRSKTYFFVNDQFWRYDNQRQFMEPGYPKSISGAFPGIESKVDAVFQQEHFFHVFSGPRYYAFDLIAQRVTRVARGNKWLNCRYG

Neutrophil collagenase [4] = target: T3, Neutrophil collagenase; experiment: Inhibition of recombinant MMP8 catalytic site using Mca-Pro-Leu-Gly-Leu-Dpa-Ala-Arg as substrate incubated for 30 mins prior to substrate addition measured after 3 hrs by fluorimetric assay
How it was run: (§3)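 Recombinant catalytic-domain MMP-8 or MMP-9 (500 pM enzyme solution) is used in Tris-HCl 0.1 M pH 7.5, 0.1 M NaCl, 10 mM CaCl2, 0.05% Brij35, 1 mM APMA. Preincubated with inhibitor 30 min at 25 °C, then substrate (25 μM solution) 3 h at 37 °C. Acetic acid stop, fluorescence 340/405 nm. IC50 from six concentrations in triplicate, run twice.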
Target sequence in this assay (P22894 whole entry): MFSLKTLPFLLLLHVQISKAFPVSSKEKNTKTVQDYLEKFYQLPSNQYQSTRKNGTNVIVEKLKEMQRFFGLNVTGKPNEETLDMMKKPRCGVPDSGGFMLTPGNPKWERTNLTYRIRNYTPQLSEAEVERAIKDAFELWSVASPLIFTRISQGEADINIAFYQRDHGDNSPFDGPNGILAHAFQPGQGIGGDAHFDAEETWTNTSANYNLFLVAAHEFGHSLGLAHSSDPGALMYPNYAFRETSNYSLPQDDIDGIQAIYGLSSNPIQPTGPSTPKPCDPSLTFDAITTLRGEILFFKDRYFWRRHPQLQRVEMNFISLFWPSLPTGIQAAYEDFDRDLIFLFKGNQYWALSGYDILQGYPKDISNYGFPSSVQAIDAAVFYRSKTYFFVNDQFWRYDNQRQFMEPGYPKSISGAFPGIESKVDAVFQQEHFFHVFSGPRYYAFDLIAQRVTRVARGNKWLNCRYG

[5] = target: T1, Matrix metalloproteinase-9; experiment: Inhibition of recombinant MMP9 catalytic site using Mca-Pro-Leu-Gly-Leu-Dpa-Ala-Arg as substrate incubated for 30 mins prior to substrate addition measured after 3 hrs by fluorimetric assay; how it was run: as §3
[6] = target: T2, 72 kDa type IV collagenase; experiment: Inhibition of MMP2 using Mca-Pro-Leu-Gly-Leu-Dpa-Ala-Arg as substrate incubated for 30 mins prior to substrate addition measured after 3 hrs by fluorimetric assay
How it was run: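 It is preincubated with inhibitor at 25 °C for 30 min. Substrate is added from a 25 μM solution and incubated 3 h at 37 °C. Acetic acid quench, fluorescence ex 340/em 405 nm. IC50 from 6 concentrations in triplicate, two runs.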
Target sequence in this assay (P08253 whole entry): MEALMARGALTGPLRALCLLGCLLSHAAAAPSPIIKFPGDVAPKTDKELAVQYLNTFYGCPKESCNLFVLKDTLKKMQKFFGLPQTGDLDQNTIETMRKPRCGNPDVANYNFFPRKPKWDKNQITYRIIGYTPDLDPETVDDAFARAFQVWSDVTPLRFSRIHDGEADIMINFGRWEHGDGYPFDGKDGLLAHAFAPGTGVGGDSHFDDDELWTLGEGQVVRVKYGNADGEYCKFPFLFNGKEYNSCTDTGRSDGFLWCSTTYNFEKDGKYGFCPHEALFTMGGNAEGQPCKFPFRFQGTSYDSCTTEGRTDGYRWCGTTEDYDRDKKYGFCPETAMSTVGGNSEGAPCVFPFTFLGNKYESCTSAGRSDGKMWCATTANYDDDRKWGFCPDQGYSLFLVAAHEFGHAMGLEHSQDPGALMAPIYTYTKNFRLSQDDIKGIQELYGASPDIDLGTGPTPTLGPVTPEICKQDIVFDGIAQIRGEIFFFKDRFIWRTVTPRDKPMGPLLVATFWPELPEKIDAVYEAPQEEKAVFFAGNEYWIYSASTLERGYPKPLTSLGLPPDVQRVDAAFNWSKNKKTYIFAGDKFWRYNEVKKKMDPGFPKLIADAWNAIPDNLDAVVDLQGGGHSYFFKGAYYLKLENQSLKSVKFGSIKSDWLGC

[7] = target: T1, Matrix metalloproteinase-9; experiment: Inhibition of recombinant MMP9 catalytic site using Mca-Pro-Leu-Gly-Leu-Dpa-Ala-Arg as substrate at 10 uM incubated for 30 mins prior to substrate addition measured after 3 hrs by fluorimetric assay; how it was run: as §1
[8] = target: T2, 72 kDa type IV collagenase; experiment: Inhibition of MMP2 using Mca-Pro-Leu-Gly-Leu-Dpa-Ala-Arg as substrate at 10 uM incubated for 30 mins prior to substrate addition measured after 3 hrs by fluorimetric assay; how it was run: as §2
Target sequence in this assay (P08253 110-660 limits assumed): as the sequence (P08253 110-660 limits assumed) above

T1 sequence (P14780 whole entry): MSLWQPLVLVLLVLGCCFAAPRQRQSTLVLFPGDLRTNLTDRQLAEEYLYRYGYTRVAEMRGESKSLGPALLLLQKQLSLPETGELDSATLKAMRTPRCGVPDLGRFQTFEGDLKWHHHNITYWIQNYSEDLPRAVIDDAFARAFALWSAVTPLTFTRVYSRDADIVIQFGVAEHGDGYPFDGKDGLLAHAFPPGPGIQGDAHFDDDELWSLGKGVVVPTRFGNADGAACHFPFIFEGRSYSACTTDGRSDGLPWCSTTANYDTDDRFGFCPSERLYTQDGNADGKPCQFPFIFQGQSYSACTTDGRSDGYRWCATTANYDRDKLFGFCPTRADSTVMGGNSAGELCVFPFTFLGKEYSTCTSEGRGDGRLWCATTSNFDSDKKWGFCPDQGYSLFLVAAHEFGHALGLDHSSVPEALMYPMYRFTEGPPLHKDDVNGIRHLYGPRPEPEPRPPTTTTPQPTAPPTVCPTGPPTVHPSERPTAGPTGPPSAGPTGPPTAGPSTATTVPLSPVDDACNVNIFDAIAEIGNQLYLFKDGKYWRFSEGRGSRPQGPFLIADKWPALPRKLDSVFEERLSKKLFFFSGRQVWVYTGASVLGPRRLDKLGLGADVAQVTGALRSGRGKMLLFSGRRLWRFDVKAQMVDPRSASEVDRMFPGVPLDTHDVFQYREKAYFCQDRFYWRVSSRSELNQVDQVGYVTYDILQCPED

## CC(=O)C(c1ccc(-c2ccccc2)cc1)C1(O)C(=O)NC(=O)NC1=O (centres undefined)
[1]
  inhibition: 28%
[2]
  inhibition: 38%
Neutrophil collagenase [3]
  inhibition: 71%

## CSc1ccc(-c2ccc(C(=O)CC3(O)C(=O)NC(=O)NC3=O)cc2)cc1
Neutrophil collagenase [4]
  IC50: 0.313 µM
[5]
  IC50: 0.086 µM
[6]
  IC50: 0.12 µM

## O=C1NC(=O)C(O)(CC(=O)c2ccc(-c3ccc(CO)cc3)cc2)C(=O)N1
Neutrophil collagenase [4]
  IC50: 0.21 µM
[5]
  IC50: 0.561 µM
[6]
  IC50: 0.148 µM

## CC(=O)c1ccc(-c2ccc(C(=O)CC3(O)C(=O)NC(=O)NC3=O)cc2)cc1
Neutrophil collagenase [4]
  IC50: 0.109 µM
[5]
  IC50: 0.17 µM
[6]
  IC50: 0.03 µM

## Cc1ccc(-c2ccc(C(=O)CC3(O)C(=O)NC(=O)NC3=O)cc2)cc1
Neutrophil collagenase [4]
  IC50: 0.336 µM
[5]
  IC50: 0.103 µM
[6]
  IC50: 0.301 µM

## CN(C)C(=O)c1ccc(-c2ccc(C(=O)CC3(O)C(=O)NC(=O)NC3=O)cc2)cc1
Neutrophil collagenase [4]
  IC50: 2.02 µM
[5]
  IC50: 3.01 µM
[6]
  IC50: 1.34 µM

## O=C1NC(=O)C(O)(CC(=O)c2ccc(-c3ccc(Cl)cc3)cc2)C(=O)N1
Neutrophil collagenase [4]
  IC50: 0.271 µM
[5]
  IC50: 0.066 µM
[6]
  IC50: 0.278 µM

## O=C1NC(=O)C(O)(CC(=O)c2ccc(C(F)(F)F)cc2)C(=O)N1
[7]
  inhibition: 11%

## O=C1NC(=O)C(O)(CC(=O)c2ccc([N+](=O)[O-])cc2)C(=O)N1
Neutrophil collagenase [4]
  IC50: 63 µM
[7]
  inhibition: 8%
[8]
  inhibition: 0%

## O=C(Cc1ccc(-c2ccccc2)cc1)CC1(O)C(=O)NC(=O)NC1=O
[1]
  inhibition: 21%
[2]
  inhibition: 10%
Neutrophil collagenase [3]
  inhibition: 26%

## O=C1NC(=O)C(O)(CC(=O)c2ccc(-c3cccc([N+](=O)[O-])c3)cc2)C(=O)N1
Neutrophil collagenase [4]
  IC50: 2.6 µM
[5]
  IC50: 27.5 µM
[6]
  IC50: 8.1 µM

## CS(=O)(=O)c1ccc(-c2ccc(C(=O)CC3(O)C(=O)NC(=O)NC3=O)cc2)cc1
Neutrophil collagenase [4]
  IC50: 0.066 µM
[5]
  IC50: 0.65 µM
[6]
  IC50: 0.058 µM

## O=C1NC(=O)C(O)(CC(=O)c2ccccc2)C(=O)N1
[8]
  inhibition: 0%

## O=C1NC(=O)C(O)(CC(=O)c2ccc(-c3ccsc3)cc2)C(=O)N1
Neutrophil collagenase [4]
  IC50: 0.153 µM
[5]
  IC50: 0.159 µM
[6]
  IC50: 0.181 µM

## O=C1NC(=O)C(O)(CC(=O)c2ccc(-c3ccc(OC(F)(F)F)cc3)cc2)C(=O)N1
Neutrophil collagenase [4]
  IC50: 0.715 µM
[5]
  IC50: 0.021 µM
[6]
  IC50: 0.143 µM

## COc1ccc(-c2ccc(C(=O)CC3(O)C(=O)NC(=O)NC3=O)cc2)cc1
Neutrophil collagenase [4]
  IC50: 0.184 µM
[5]
  IC50: 0.141 µM
[6]
  IC50: 0.121 µM

— ChEMBL document CHEMBL2150857, “Design, synthesis and biological evaluation of 5-hydroxy, 5-substituted-pyrimidine-2,4,6-triones as potent inhibitors of gelatinases MMP-2 and MMP-9” (Eur J Med Chem, 2012)
